Usually IC50 stands for the concentration that inhibits the measured activity by half. Low values mean inhibition by little substance, high ones a need for much substance.

In ChEMBL document CHEMBL4033798, “Discovery of Novel KRAS-PDEδ Inhibitors by Fragment-Based Drug Design” (J Med Chem, 2018) one finds IC50 and Activity data, which are given here for 29 compounds.

The structures appear in SMILES notation.

The test system of assay [1] is CAPAN-1. In words: Antiproliferative activity against KRAS-dependent human Capan1 cells after 48 hrs by CCK8 assay. The following applies: CAPAN-1, 48 h. (In general: Tetrazolium dyes change colour on reduction, which living cells bring about.)
The subject of assay [2] is CAPAN-1. In words: Induction of apoptosis in KRAS-dependent human Capan1 cells at 50 uM incubated for 48 hrs by Annexin-V FITC/propidium iodide staining-based flow cytometry (reference value: 3.51%). It is filed as functional. In short, it runs like this:
(§1)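 Capan-1 cells were exposed to compound for 48 h, with 0.1% DMSO as the vehicle control. The read-out is the percentage of apoptotic cells. Compounds were tested at 10, 25 or 50 μM.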
For orientation: In flow cytometry, cells or beads pass a laser one at a time.

In assay [3] the test system is CAPAN-1. As to the kind of experiment: Induction of apoptosis in KRAS-dependent human Capan1 cells at 25 uM incubated for 48 hrs by Annexin-V FITC/propidium iodide staining-based flow cytometry (reference value: 3.51%). It is filed as functional. The method, boiled down: as §1
In assay [4] the test system is CAPAN-1. In words: Induction of apoptosis in KRAS-dependent human Capan1 cells after 48 hrs by Annexin-V FITC/propidium iodide staining-based flow cytometry. It is filed as functional, cell-based. The method, boiled down: as §1
In assay [5] the test system is CAPAN-1. In words: Induction of apoptosis in KRAS-dependent human Capan1 cells at 10 uM incubated for 48 hrs by Annexin-V FITC/propidium iodide staining-based flow cytometry (reference value: 3.51%). It is filed as functional. In short, it runs like this: as §1

`COc1ccc2c(c1)NC(c1ccccc1F)N(CCOc1ccc(-c3nc4ccccc4n3Cc3ccncc3)cc1)C2=O` (stereo not drawn) gave an IC50 in assay [1] greater than 100 µM.
With `Cc1nccn1CCOc1ccc(N2C(=O)c3ccccc3NC2c2ccccc2F)cc1` (stereo not drawn), in assay [1], the IC50 was greater than 100 µM.
In turn, `Cc1ccc(-n2nc3c(=O)n(CCCC(=O)NCC(C)c4ccccc4)nc(C)c3c2C)cc1` (stereo not drawn) displayed an Activity in assay [2] of 20.5%. Further, in assay [1], the IC50 amounted to 48 µM.
Compound `O=C1c2ccc(F)cc2NC(c2ccccc2F)N1CCOc1ccc(-c2nc3ccccc3n2Cc2ccncc2)cc1` (stereo not drawn) came in with an IC50 in assay [1] greater than 100 µM.
On the same count and under the same terms, the same measure for `O=C1c2cc(F)ccc2NC(c2ccccc2F)N1CCOc1ccc(-c2nc3ccccc3n2Cc2ccncc2)cc1` (stereo not drawn): greater than 100 µM.
Take `O=C1c2cc(F)ccc2N(CC2CC2)C(c2ccccc2F)N1C1CCN(CCCn2ccnc2-c2ccccc2)CC1` (stereo not drawn): the figures for the Activity in assay [3], in assay [4] and in assay [5] were 36.4%, “Dose-dependent effect” and 17.95%, respectively. The same compound showed an IC50 in assay [1] of 8.8 µM.
On to `O=C1c2cc(F)ccc2N(CC2CCCC2)C(c2ccccc2F)N1C1CCN(CCCn2ccnc2-c2ccccc2)CC1` (stereo not drawn), for which, in assay [1], it took 12.4 µM to reach half-maximal inhibition (IC50).
For `O=C1c2ccccc2NC(c2ccccc2F)N1c1ccc(OCCn2c(-c3ccccc3)nc3ccccc32)cc1` (stereo not drawn), the IC50 in assay [1] was greater than 100 µM.
Compound `O=C1c2ccccc2NC(c2ccccc2F)N1c1ccc(OCCn2ccnc2-c2ccccc2)cc1` (stereo not drawn) showed an IC50 in assay [1] greater than 100 µM.
On the same count and under the same terms, the same measure for `Cc1nccn1CCOc1ccc(N2C(=O)c3ccccc3NC2c2ccccn2)cc1` (stereo not drawn): greater than 100 µM; for `O=C1c2ccccc2NC(c2ccccn2)N1c1ccc(OCCn2ccnc2-c2ccccc2)cc1` (stereo not drawn): 52 µM.
On to `Cc1ccc2c(c1)C(=O)N(CCOc1ccc(-c3nc4ccccc4n3Cc3ccncc3)cc1)C(c1ccccc1F)N2` (stereo not drawn), for which the IC50 in assay [1] was greater than 100 µM.
On to `O=C1c2ccccc2NC(c2ccccc2F)N1c1ccc(OCCn2ccnc2)cc1` (stereo not drawn), for which, in assay [1], the IC50 is greater than 100 µM.
In assay [1], `CN1c2ccc(F)cc2C(=O)N(C2CCN(CCCn3ccnc3-c3ccccc3)CC2)C1c1ccccc1F` (stereo not drawn) displayed an IC50 of 47 µM.
In assay [1], `Cc1ccc2c(c1)NC(c1ccccc1F)N(C1CCN(CCCn3ccnc3-c3ccccc3)CC1)C2=O` (stereo not drawn) registered an IC50 of 78 µM.
As to `COc1ccc2c(c1)C(=O)N(C1CCN(CCCn3ccnc3-c3ccccc3)CC1)C(c1ccccc1F)N2` (stereo not drawn), in assay [1], the IC50 stood at 74 µM.
On the same count and under the same terms, the same measure for `Cc1ccc2c(c1)C(=O)N(C1CCN(CCCn3ccnc3-c3ccccc3)CC1)C(c1ccccc1F)N2` (stereo not drawn): 42 µM; for `O=C1c2cc(F)ccc2N(CC2CCC2)C(c2ccccc2F)N1C1CCN(CCCn2ccnc2-c2ccccc2)CC1` (stereo not drawn): 11.6 µM; for `O=C1c2cc(Cl)ccc2NC(c2ccccc2F)N1CCOc1ccc(-c2nc3ccccc3n2Cc2ccncc2)cc1` (stereo not drawn): greater than 100 µM.
Regarding `O=C1c2ccc(F)cc2NC(c2ccccc2F)N1C1CCN(CCCn2ccnc2-c2ccccc2)CC1` (stereo not drawn), in assay [1], the IC50 was found to be 35 µM.
Compound `O=C1c2ccc(Cl)cc2NC(c2ccccc2F)N1CCOc1ccc(-c2nc3ccccc3n2Cc2ccncc2)cc1` (stereo not drawn) gave a half-inhibitory concentration (IC50) in assay [1] greater than 100 µM.
The compound `COc1ccc2c(c1)NC(c1ccccc1F)N(C1CCN(CCCn3ccnc3-c3ccccc3)CC1)C2=O` (stereo not drawn) showed an IC50 in assay [1] of 82 µM.
In turn, `O=C1c2ccccc2NC(c2ccccn2)N1c1ccc(OCCn2ccnc2)cc1` (stereo not drawn) returned an IC50 in assay [1] greater than 100 µM.
Turning to `O=C1c2cc(F)ccc2NC(c2ccccc2F)N1C1CCN(CCCn2ccnc2-c2ccccc2)CC1` (stereo not drawn), half-maximal inhibition in assay [1] (IC50) was put at 33 µM.
The compound `O=C1c2cc(F)ccc2N(CC2CCCCC2)C(c2ccccc2F)N1C1CCN(CCCn2ccnc2-c2ccccc2)CC1` (stereo not drawn) had an IC50 in assay [1] of 54.6 µM.
Regarding `O=C1c2ccccc2NC(c2ccccc2F)N1CCOc1ccc(-c2nc3ccccc3n2Cc2ccncc2)cc1` (stereo not drawn), in assay [1], the IC50 is greater than 100 µM.
On the same count and under the same terms, the same measure for `Cc1nc2ccccc2n1CCOc1ccc(N2C(=O)c3ccccc3NC2c2ccccc2F)cc1` (stereo not drawn): greater than 100 µM.
Compound `O=C1c2ccccc2NC(c2ccccc2F)N1C1CCN(CCCn2ccnc2-c2ccccc2)CC1` (stereo not drawn) displayed an IC50 in assay [1] of 34 µM.
Compound `O=C1c2ccccc2NC(c2ccccn2)N1c1ccc(OCCn2c(-c3ccccc3)nc3ccccc32)cc1` (stereo not drawn) gave an IC50 in assay [1] greater than 100 µM.
